Assay results: ChEMBL document CHEMBL4350958, “Rational Design of Short Peptide Variants by Using Kunitzin-RE, an Amphibian-Derived Bioactivity Peptide, for Acquired Potent Broad-Spectrum Antimicrobial and Improved Therapeutic Potential of Commensalism Coinfection of Pathogens” (J Med Chem, 2019)
Values after ≈ are worked out from the molar mass of the structure shown. Where a SMILES comes first, the peptide text is derived from it.

How the values were obtained:
Staphylococcus aureus [1] = experiment: Antibacterial activity against Staphylococcus aureus ATCC 29213 measured after 18 to 24 hrs in presence of FeCl3; assay type: functional
Staphylococcus aureus [2] = experiment: Antibacterial activity against Staphylococcus aureus ATCC 29213 measured after 24 hrs; assay type: functional; settings: ATCC 29213, 24 h
Procedure, shortened: (§1)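 Broth microdilution modified from NCCLS. Mid-log bacteria at (0.5–1) × 10^5 CFU mL−1 in MHB, mixed with peptides serially diluted in 0.2% BSA. Incubated 24 h at 37 °C, read at A492. MIC taken as lowest concentration giving 95% growth inhibition. At least three independent experiments, each with three technical replicates.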

Staphylococcus aureus [3] = experiment: Antibacterial activity against Staphylococcus aureus ATCC 25923 measured after 24 hrs; assay type: functional; settings: ATCC 25923, 24 h; procedure, shortened: as §1
[4] = Therapeutic index, ratio of MHC10 for hemolytic activity in human RBC to MIC95 against Staphylococcus aureus ATCC 25923; assay type: toxicity; settings: human red blood cells (erythrocytes), read-out: TI
Procedure, shortened: (§2)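 Therapeutic index = MHC divided by MIC. MHC is the lowest concentration giving >10% lysis of human RBC (1 h, 37 °C, 1-128 µM, A576). MIC is 95% growth inhibition by broth microdilution: bacteria in MHB 24 h at 37 °C; Candida in MOPS-buffered RPMI 1640 at (0.5–1) × 10^3 CFU mL−1, 48 h at 28 °C.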

[5] = Therapeutic index, ratio of MHC10 for hemolytic activity in human RBC to MIC95 against methicillin-resistant Staphylococcus aureus ATCC 43300; assay type: toxicity; settings: human red blood cells (erythrocytes), read-out: TI; procedure, shortened: as §2
Escherichia coli [6] = experiment: Antibacterial activity against Escherichia coli ATCC 25922 measured after 18 to 24 hrs in presence of FeCl3; assay type: functional
[7] = Therapeutic index, ratio of MHC10 for hemolytic activity in human RBC to MIC95 against Candida parapsilosis cgmcc2.3989; assay type: toxicity; settings: human red blood cells (erythrocytes), read-out: TI; procedure, shortened: as §2
[8] = Therapeutic index, ratio of MHC10 for hemolytic activity in human RBC to MIC95 against Candida tropicalis cgmcc2.1975; assay type: toxicity; settings: human red blood cells (erythrocytes), read-out: TI; procedure, shortened: as §2
Escherichia coli [9] = experiment: Antibacterial activity against Escherichia coli ATCC 25922 measured after 18 to 24 hrs in presence of CaCl2; assay type: functional
Staphylococcus aureus [10] = experiment: Bactericidal activity against methicillin-resistant Staphylococcus aureus ATCC 43300 incubated for 24 hrs followed by replating on agar plate and measured after overnight incubation; assay type: functional; settings: ATCC 43300, 24 h, read-out: MBC>99.9
Procedure, shortened: (§3)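 After the 24 h, 37 °C MHB microdilution MIC assay, 50 μL from each well was plated on agar and incubated overnight. MBC taken as lowest peptide concentration killing >99.9% of cells. At least three independent experiments, each with three technical replicates.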

Candida albicans [11] = experiment: Antifungal activity against Candida albicans cgmcc2.2086 measured after 48 hrs by broth microdilution method; assay type: functional; settings: cgmcc2.2086, 48 h
Procedure, shortened: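 Modified CLSI M27-A2 microdilution. Yeast colonies were diluted in MOPS-buffered RPMI 1640 to a final (0.5–1) × 10^3 CFU mL−1 and mixed with an equal volume of peptide serially diluted in 0.2% BSA. After 48 h at 28 °C, MIC was read at A492 as the lowest concentration inhibiting 95% of growth. At least three independent experiments, each with three technical replicates.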

Pseudomonas aeruginosa = experiment: Antibacterial activity against Pseudomonas aeruginosa ATCC 27853 measured after 24 hrs; assay type: functional; settings: ATCC 27853, 24 h
Procedure, shortened: (§4)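 Broth microdilution adapted from NCCLS. Mid-log bacteria were diluted in MHB to a final (0.5–1) × 10^5 CFU mL−1. Peptides were serially diluted in 0.2% BSA and mixed with an equal volume of cells. After 24 h at 37 °C, MIC was read at A492 as the lowest concentration inhibiting 95% of growth. At least three independent experiments, each with three technical replicates.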

Candida albicans [12] = experiment: Antifungal activity against Candida albicans cgmcc2.2086 measured after 48 hrs in presence of FeCl by broth microdilution method; assay type: functional; settings: cgmcc2.2086, 48 h
Staphylococcus aureus [13] = experiment: Antibacterial activity against Staphylococcus aureus ATCC 29213 measured after 18 to 24 hrs in presence of CaCl2; assay type: functional
[14] = system: Staphylococcus epidermidis; experiment: Antibacterial activity against Staphylococcus epidermidis ATCC 12228 measured after 24 hrs; assay type: functional; settings: ATCC 12228, 24 h; procedure, shortened: as §4
[15] = system: Staphylococcus epidermidis; experiment: Bactericidal activity against Staphylococcus epidermidis ATCC 12228 incubated for 24 hrs followed by replating on agar plate and measured after overnight incubation; assay type: functional; settings: ATCC 12228, 24 h, read-out: MBC>99.9
Procedure, shortened: (§5)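 Mid-log bacteria diluted in MHB to (0.5–1) × 10^5 CFU/mL and mixed 1:1 with peptide serially diluted in 0.2% BSA. After 24 h at 37 °C, 50 μL of each mixture was plated on agar and incubated overnight. MBC taken as the lowest concentration killing >99.9% of cells. At least three independent experiments, each with three technical replicates.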

Escherichia coli [16] = experiment: Antibacterial activity against Escherichia coli ATCC 25922 measured after 24 hrs; assay type: functional; settings: ATCC 25922, 24 h; procedure, shortened: as §4
[17] = Therapeutic index, ratio of MHC10 for hemolytic activity in human RBC to MIC95 against Staphylococcus aureus ATCC 29213; assay type: toxicity; settings: human red blood cells (erythrocytes), read-out: TI; procedure, shortened: as §2
Staphylococcus aureus [18] = experiment: Bactericidal activity against Staphylococcus aureus ATCC 25923 incubated for 24 hrs followed by replating on agar plate and measured after overnight incubation; assay type: functional; settings: ATCC 25923, 24 h, read-out: MBC>99.9; procedure, shortened: as §3
Escherichia coli [19] = experiment: Antibacterial activity against Escherichia coli ATCC 25922 measured after 18 to 24 hrs in presence of NaCl; assay type: functional
Salmonella typhimurium = experiment: Antibacterial activity against Salmonella typhimurium ATCC 14028 measured after 24 hrs; assay type: functional, Salmonella enterica subsp. enterica serovar Typhimurium; settings: Salmonella enterica, ATCC 14028, 24 h; procedure, shortened: as §4
Escherichia coli [20] = experiment: Antibacterial activity against Escherichia coli K99 measured after 24 hrs; assay type: functional; settings: K99, 24 h; procedure, shortened: as §4
Candida albicans [21] = experiment: Antifungal activity against Candida albicans cgmcc2.2086 measured after 48 hrs in presence of MgCl by broth microdilution method; assay type: functional; settings: cgmcc2.2086, 48 h
Escherichia coli [22] = experiment: Antibacterial activity against Escherichia coli 078 measured after 24 hrs; assay type: functional; settings: Escherichia coli, 078, 24 h; procedure, shortened: as §4
[23] = Bactericidal activity against Salmonella pullorum ATCC 7913 incubated for 24 hrs followed by replating on agar plate and measured after overnight incubation; assay type: functional, Salmonella enterica subsp. enterica serovar Pullorum; settings: Salmonella enterica, ATCC 7913, 24 h; read-out: MBC>99.9; procedure, shortened: as §5
Candida albicans [24] = experiment: Antifungal activity against Candida albicans cgmcc2.2086 measured after 48 hrs in presence of KCl by broth microdilution method; assay type: functional; settings: cgmcc2.2086, 48 h
Escherichia coli [25] = experiment: Antibacterial activity against Escherichia coli UB1005 measured after 24 hrs; assay type: functional; settings: UB1005, 24 h; procedure, shortened: as §4
Candida albicans [26] = experiment: Antifungal activity against Candida albicans cgmcc2.2086 measured after 48 hrs in presence of NH4Cl by broth microdilution method; assay type: functional; settings: cgmcc2.2086, 48 h
Escherichia coli [27] = experiment: Antibacterial activity against Escherichia coli ATCC 25922 measured after 18 to 24 hrs in presence of MgCl2; assay type: functional
Staphylococcus aureus [28] = experiment: Antibacterial activity against Staphylococcus aureus ATCC 29213 measured after 18 to 24 hrs in presence of NaCl; assay type: functional

Row | Molecule | MIC95 (Staphylococcus aureus [1]) [µM] | MIC95 (Staphylococcus aureus [2]) [µM] | MIC95 (Staphylococcus aureus [3]) [µM] | selectivity ratio [4] | selectivity ratio [5] | MIC95 (Escherichia coli [6]) [µM] | selectivity ratio [7] | selectivity ratio [8] | MIC95 (Escherichia coli [9]) [µM] | MIC95 (Candida albicans [11]) [µM] | MIC95 (Pseudomonas aeruginosa) [µM] | MIC95 (Candida albicans [12]) [µM] | MIC95 (Staphylococcus aureus [13]) [µM] | MIC95 [14] [µM] | MIC95 (Escherichia coli [16]) [µM] | selectivity ratio [17] | MIC95 (Escherichia coli [19]) [µM] | MIC95 (Salmonella typhimurium) [µM] | MIC95 (Escherichia coli [20]) [µM] | MIC95 (Candida albicans [21]) [µM] | other results
1 | H-AARIILRTRFR-NH2 | 16 | 16 | 16 | 16 | 16 | 16 | 4 | 4 | > 128 | 128 | > 128 | > 128 | 64 | 16 | 8 | 16 | > 128 | 16 | 4 | > 128 | MBC (Staphylococcus aureus [10]): 32 µM; MBC [15]: 32 µM; MBC (Staphylococcus aureus [18]): 32 µM; MIC95 (Escherichia coli [22]): 4 µM; MBC [23]: 16 µM; MIC95 (Candida albicans [24]): > 128 µM; MIC95 (Escherichia coli [25]): 4 µM; MIC95 (Candida albicans [26]): > 128 µM; MIC95 (Escherichia coli [27]): 128 µM; MIC95 (Staphylococcus aureus [28]): > 128 µM
2 | H-AARIILRFRFR-NH2 | 4 | 2 | 2 | 128 | 128 | 16 | 50.8 | 50.8 | 32 | 8 | > 128 | 8 | 4 | 2 | 8 | 128 | 64 | 4 | 2 | 16 | MBC (Staphylococcus aureus [10]): 4 µM; MBC [15]: 4 µM; MBC (Staphylococcus aureus [18]): 4 µM; MIC95 (Escherichia coli [22]): 4 µM; MBC [23]: 8 µM; MIC95 (Candida albicans [24]): 8 µM; MIC95 (Escherichia coli [25]): 4 µM; MIC95 (Candida albicans [26]): 4 µM; MIC95 (Escherichia coli [27]): 32 µM; MIC95 (Staphylococcus aureus [28]): 32 µM
3 | H-AARIILRNRFR-NH2 | > 128 | > 128 | > 128 | 2 | 2 | 32 | 2 | 2 | > 128 | > 128 | > 128 | > 128 | > 128 | > 128 | 32 | 2 | 128 | 32 | 16 | > 128 | MIC95 (Escherichia coli [22]): 16 µM; MBC [23]: 32 µM; MIC95 (Candida albicans [24]): > 128 µM; MIC95 (Escherichia coli [25]): 16 µM; MIC95 (Candida albicans [26]): > 128 µM; MIC95 (Escherichia coli [27]): 128 µM; MIC95 (Staphylococcus aureus [28]): > 128 µM
4 | CC[C@H](C)[C@H](NC(=O)[C@H](CCCCN)NC(=O)[C@H](C)NC(=O)[C@H](C)N)C(=O)N[C@H](C(=O)N[C@@H](CC(C)C)C(=O)N[C@@H](CC(N)=O)C(=O)N1CCC[C@H]1C(=O)N[C@@H](CCCCN)C(=O)N[C@@H](Cc1ccccc1)C(=O)N[C@@H](CCCNC(=N)N)C(=O)N[C@@H](CS)C(=O)N[C@@H](CCCCN)C(=O)N[C@@H](C)C(=O)N[C@@H](C)C(=O)N[C@@H](Cc1ccccc1)C(=O)N[C@@H](CS)C(N)=O)[C@@H](C)CC (H-AAKIILNPKFRCKAAFC-NH2) | > 128 | > 128 | 64 (≈ 121 µg/mL) | 0.3 | 0.3 | 32 | 0.25 | 0.25 | > 128 | > 128 | > 128 | > 128 | > 128 | > 128 | 32 (≈ 60.6 µg/mL) | 0.3 | > 128 | 64 (≈ 121 µg/mL) | 32 (≈ 60.6 µg/mL) | > 128 | MBC (Staphylococcus aureus [18]): > 128 µM; MIC95 (Escherichia coli [22]): > 128 µM; MBC [23]: > 128 µM; MIC95 (Candida albicans [24]): > 128 µM; MIC95 (Escherichia coli [25]): 64 µM (≈ 121 µg/mL); MIC95 (Candida albicans [26]): > 128 µM; MIC95 (Escherichia coli [27]): 64 µM; MIC95 (Staphylococcus aureus [28]): > 128 µM
